One assay relates to T-cells (human). Briefly: Compound was evaluated for the cytotoxicity to T cells in the presence of 2'-deoxyguanosine and expressed as ED50.
Assay [1] addresses purine nucleoside phosphorylase (human) (UniProt P00491). The assay can be described thus: Compound was evaluated for the concentration which […] inosine phosphorolysis by human lymphoblast purine nucleoside phosphorylase and expressed as IC50.
Assay [2] concerns Mus musculus. Briefly: Mice were inoculated intraperitoneally with L1210 leukemia cells and the median life span of the mice with the compound was evaluated at a dose of 200 mg/kg. The following applies: route intraperitoneal. The class given is functional. Put shortly: (§1)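 Mice implanted ip with L1210 leukemia, in groups of six, with 36 untreated controls. Drug given ip on days 1-5 at 50-800 mg/kg. Endpoint was median life span in days, with percent increase in life span (ILS) relative to untreated controls. Body weight change was taken as day 5 minus day 1 average weight.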

Assay [3] concerns Mus musculus. The assay can be described thus: Mice were inoculated intraperitoneally with L1210 leukemia cells and the percentage ILS of the mice with the compound was evaluated at a dose of 100 mg/kg. The format is functional. The note with it: L1210, ip, route intraperitoneal. Put shortly: as §1
Assay [4] has as its system Mus musculus. Briefly: Mice were inoculated intraperitoneally with L1210 leukemia cells and the change in body weight of the mice with the compound was evaluated at a dose of 200 mg/kg. The class given is functional. The note with it: route intraperitoneal. Put shortly:
(§2)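 Mice received intraperitoneally implanted L1210 leukemia, with groups of six treated mice and 36 untreated controls. Compound was given intraperitoneally on days 1-5. Body weight change was the average weight on day 5 minus the average on day 1, in grams. Median life span and % ILS were recorded against the untreated controls.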

Assay [5] relates to Mus musculus. Briefly: Mice were inoculated intraperitoneally with L1210 leukemia cells and the percentage ILS of the mice with the compound was evaluated at a dose of 200 mg/kg. The class given is functional. The note with it: L1210, ip, route intraperitoneal. Put shortly:
as §1

The test system of assay [6] is Mus musculus. Briefly: Mice were inoculated intraperitoneally with L1210 leukemia cells and the change in body weight of the mice with the compound was evaluated at a dose of 100 mg/kg. The format is functional. The following applies: route intraperitoneal. Put shortly:
as §2

For assay [7], the system named is Mus musculus. Briefly: Mice were inoculated intraperitoneally with L1210 leukemia cells and the median life span of the mice with the compound was evaluated at a dose of 100 mg/kg. The format is functional. The note with it: route intraperitoneal. Put shortly: as §1
The test system of assay [8] is Mus musculus. The assay can be described thus: Mice were inoculated intraperitoneally with L1210 leukemia cells and the change in body weight of the mice with the compound was evaluated at a dose of 400 mg/kg. The class given is functional. The note with it: route intraperitoneal. Put shortly:
as §2

Assay [9] relates to Mus musculus. The assay can be described thus: Mice were inoculated intraperitoneally with L1210 leukemia cells and the percentage ILS of the mice with the compound was evaluated at a dose of 400 mg/kg. The class given is functional. The following applies: L1210, ip, route intraperitoneal. Put shortly: as §1
The test system of assay [10] is Mus musculus. Briefly: Mice were inoculated intraperitoneally with L1210 leukemia cells and the median life span of the mice with the compound was evaluated at a dose of 400 mg/kg. The class given is functional. The following applies: route intraperitoneal. Put shortly: as §1
Assay [11] has as its system Mus musculus. The assay can be described thus: Mice were inoculated intraperitoneally with L1210 leukemia cells and the percentage ILS of the mice with the compound was evaluated at a dose of 50 mg/kg. The class given is functional. The note with it: L1210, ip, route intraperitoneal. Put shortly: as §1
Assay [12] has as its system Mus musculus. Briefly: Mice were inoculated intraperitoneally with L1210 leukemia cells and the median life span of the mice with the compound was evaluated at a dose of 50 mg/kg. The note with it: route intraperitoneal. The format is functional. Put shortly:
as §1

Assay [13] concerns Mus musculus. The assay can be described thus: Mice were inoculated intraperitoneally with L1210 leukemia cells and the change in body weight of the mice with the compound was evaluated at a dose of 50 mg/kg. The class given is functional. The note with it: route intraperitoneal. Put shortly:
as §2

For assay [14], the species on record is Mus musculus. Briefly: Compound was evaluated for the cytotoxicity to L1210 leukemia cells in culture at ~1.6-fold higher concentrations and expressed as ID50. The class given is functional. The note with it: read-out: ID50 (the source's name).
The subject of assay [15] is Mus musculus. The assay can be described thus: Mice were inoculated intraperitoneally with L1210 leukemia cells and the median life span of the mice with the compound was evaluated at a dose of 800 mg/kg. The class given is functional. The note with it: route intraperitoneal. Put shortly:
as §1

Assay [16] has as its system Mus musculus. The assay can be described thus: Mice were inoculated intraperitoneally with L1210 leukemia cells and the change in body weight of the mice with the compound was evaluated at a dose of 800 mg/kg. The format is functional. The following applies: route intraperitoneal. Put shortly: as §2
In assay [17] the test system is Mus musculus. Briefly: Mice were inoculated intraperitoneally with L1210 leukemia cells and the percentage ILS of the mice with the compound was evaluated at a dose of 800 mg/kg. The format is functional. The note with it: L1210, ip, route intraperitoneal. Put shortly: as §1
The subject of assay [18] is Mus musculus. Briefly: Mice were inoculated intraperitoneally with L1210 leukemia cells and the percentage ILS of the mice with the compound was evaluated at a dose of 25 mg/kg. The format is functional. The note with it: L1210, ip, route intraperitoneal.
Assay [19] has as its system Mus musculus. Briefly: Mice were inoculated intraperitoneally with L1210 leukemia cells and the median life span of the mice with the compound was evaluated at a dose of 25 mg/kg. The format is functional. The note with it: route intraperitoneal.
Assay [20] concerns Mus musculus. The assay can be described thus: Mice were inoculated intraperitoneally with L1210 leukemia cells and the change in body weight of the mice with the compound was evaluated at a dose of 25 mg/kg. The class given is functional. The following applies: route intraperitoneal.

As a reminder, the EC50 is the concentration needed to bring the measured effect to its halfway point. Take `N=C(N)c1csc([C@@H]2O[C@H](CO)[C@@H](O)[C@H]2O)n1`: the EC50 in the assay on T-cells (human) amounted to 77 µM. In [1], this compound yielded an IC50 of 300 µM.
For orientation: ILS means how much longer treated animals lived than controls. Low readings indicate little gain in survival, high ones much gain in survival. As for `NC(=O)c1csc([C@@H]2O[C@@H]3COP(=O)(O)O[C@H]3[C@H]2O)n1`, the Median life span amounted to 17.7 days in the assay on Mus musculus [2], 14.3 days in the assay with Mus musculus [7], 18 days in the assay on Mus musculus [10] and 13.3 days in the assay on Mus musculus [12]. This compound gave an ILS at 100 mg/kg with Mus musculus [3] of 23%. Further, the Body weight change with Mus musculus [4] is -1.9 g; with Mus musculus [6], -0.6 g; in the assay on Mus musculus [8] it was -3.1 g; in the assay with Mus musculus [13], -1.1 g. The ILS at 200 mg/kg with Mus musculus [5] amounted to 52%. This compound also returned an ILS at 400 mg/kg in the assay on Mus musculus [9] of 55%. The increase in life span (ILS) at 50 mg/kg in the assay on Mus musculus [11] amounted to 14%.
Consider `NC(=O)c1csc([C@@H]2O[C@H](COP(=O)(O)O)[C@@H](O)[C@H]2O)n1`, for which the Median life span in the assay with Mus musculus [2] turned out to be 21.5 days; in the assay on Mus musculus [15] it was 16.3 days; in the assay with Mus musculus [7], 15.5 days; with Mus musculus [10], 15.2 days; with Mus musculus [12], 11.3 days. In addition, the ILS at 100 mg/kg in the assay with Mus musculus [3] amounted to 86%. Also, the Body weight change was -1.4 g in the assay with Mus musculus [4]; -1 g with Mus musculus [6]; -2 g in the assay on Mus musculus [8]; -3.6 g in the assay with Mus musculus [16]; -0.6 g in the assay with Mus musculus [13]. For the same compound, the ILS at 200 mg/kg in the assay with Mus musculus [5] was determined as 159%. Further, the IC50 in the assay filed under Mus musculus [14] came out at 3.2 µM. Further, the ILS at 400 mg/kg with Mus musculus [9] worked out at 83%. The same compound yielded an ILS at 800 mg/kg in the assay on Mus musculus [17] of 96%. The same compound returned an ILS at 50 mg/kg with Mus musculus [11] of 36%.
`NC(=O)c1csc([C@@H]2O[C@H](CO)[C@@H](O)[C@H]2O)n1` [TIAZOFURIN]: the Median life span in the assay with Mus musculus [2] was determined as 16.5 days; with Mus musculus [19], 12.8 days; in the assay on Mus musculus [15] it was 15 days; in the assay with Mus musculus [7] it was 14.8 days; in the assay on Mus musculus [10], 16.2 days; with Mus musculus [12], 13.5 days. Moreover, the ILS at 100 mg/kg in the assay on Mus musculus [3] amounted to 82%. Besides, the Body weight change is -2.9 g in the assay on Mus musculus [4]; -2.5 g with Mus musculus [6]; -2.6 g in the assay with Mus musculus [20]; -3.9 g with Mus musculus [8]; -4.4 g in the assay on Mus musculus [16]; -2.1 g in the assay with Mus musculus [13]. In addition, the ILS at 25 mg/kg in the assay on Mus musculus [18] was found to be 58%. In the assay with Mus musculus [5], the ILS at 200 mg/kg worked out at 103%. For the same compound, the IC50 in the assay listed under Mus musculus [14] was 1.9 µM. For the same compound, the ILS at 400 mg/kg in the assay with Mus musculus [9] came out at 100%. The compound further yielded an ILS at 800 mg/kg with Mus musculus [17] of 85%. In the assay on Mus musculus [11], this compound returned an ILS at 50 mg/kg of 66%.
